The record followed here is ChEMBL document CHEMBL4196017, “Design, synthesis and identification of silicon-containing HCV NS5A inhibitors with pan-genotype activity” (Eur J Med Chem, 2018).

The target in one data set is T1, Nonstructural protein 5A (Hepatitis C virus, UniProt Q5L478).
T1 sequence (Q5L478 whole entry): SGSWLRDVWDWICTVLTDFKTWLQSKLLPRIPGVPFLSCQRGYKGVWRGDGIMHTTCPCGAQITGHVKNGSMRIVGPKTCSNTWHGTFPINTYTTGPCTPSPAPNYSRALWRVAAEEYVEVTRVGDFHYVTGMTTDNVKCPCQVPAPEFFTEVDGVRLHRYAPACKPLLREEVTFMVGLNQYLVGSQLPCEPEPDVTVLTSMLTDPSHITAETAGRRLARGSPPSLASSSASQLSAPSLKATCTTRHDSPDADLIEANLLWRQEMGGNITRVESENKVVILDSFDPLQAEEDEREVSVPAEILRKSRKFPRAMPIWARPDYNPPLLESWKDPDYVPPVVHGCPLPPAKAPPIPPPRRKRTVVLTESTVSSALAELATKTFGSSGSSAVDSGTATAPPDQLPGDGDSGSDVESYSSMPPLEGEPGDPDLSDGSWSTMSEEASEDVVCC
Briefly: Inhibition of NS5A in HCV genotype 6a. Details: species or system Hepatitis C virus subtype 6a.

Data set [1] relates to Mus musculus. Briefly: Toxicity in ICR mouse assessed as creatinine level in serum at 150 mg/kg, po administered via gavage once daily for 14 days (reference value: 25.22 +/- 3.42 umol/L). It counts as organism-based. The conditions noted are these: in vivo, 336 h.
The subject of data set [2] is Mus musculus. Briefly: Toxicity in ICR mouse assessed as platelet count at 150 mg/kg, po administered via gavage once daily for 14 days (reference value: 1260.3 +/- 137.87 10^9/L). The format is organism-based. The following applies: in vivo, 336 h. Summed up: (§1)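 Haematology on abdominal aortic blood taken at necropsy under ether anaesthesia after 14 daily gavage doses (20 ml/kg) in ICR mice, 5 per sex per group, vehicle control. Parameters: WBC, RBC, haemoglobin, platelets, reticulocyte ratio and differential leukocyte counts; mean ± SD, n = 10.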

Data set [3] deals with Mus musculus. Briefly: Toxicity in ICR mouse assessed as neutrophil level in serum at 150 mg/kg, po administered via gavage once daily for 14 days (reference value: 27.74 +/- 16.27%). The format is organism-based. The following applies: in vivo, 336 h. Put shortly:
as §1

For data set [4], the system named is Mus musculus. The experiment in a line: Toxicity in ICR mouse assessed as alanine aminotransferase level in serum at 150 mg/kg, po administered via gavage once daily for 14 days (reference value: 28.33 +/- 9.89 U/L). It counts as organism-based. The following applies: in vivo, 336 h. Put shortly:
(§2)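 ICR mice, 5 males + 5 females per group, dosed by gavage once daily at 150 mg/kg (20 ml/kg) or vehicle for 14 days; killed after the 14th dose; blood from abdominal aorta under ether anaesthesia for hematology and clinical chemistry; mean ± SD, n = 10.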

Data set [5] deals with Mus musculus. Briefly: Toxicity in ICR mouse assessed as direct bilirubin level in serum at 150 mg/kg, po administered via gavage once daily for 14 days (reference value: 7.6 +/- 0.59 umol/L). The format is organism-based. The conditions noted are these: in vivo, 336 h.
Data set [6] concerns Mus musculus. The experiment in a line: Toxicity in ICR mouse assessed as liver weight at 150 mg/kg, po administered via gavage once daily for 14 days (reference value: 4.365 +/- 0.222 g). It counts as organism-based. The following applies: in vivo, 336 h.
The subject of data set [7] is Mus musculus. Briefly: Toxicity in ICR mouse assessed as aspartate aminotransferase level in serum at 150 mg/kg, po administered via gavage once daily for 14 days (reference value: 111.44 +/- 32.76 U/L). It counts as organism-based. The following applies: in vivo, 336 h. Put shortly:
as §2

Structures are written as SMILES.

As a reminder, the EC50 is the concentration needed to bring the measured effect to its halfway point. The low end stands for higher potency in that assay, the high end for lower potency in that assay. On Nonstructural protein 5A, `COC(=O)N[C@H](C(=O)N1CCC[C@H]1C(=O)Nc1ccc([C@@H]2CC[C@@H](c3ccc(NC(=O)[C@@H]4CCCN4C(=O)[C@@H](NC(=O)OC)C(C)C)cc3)N2c2ccc(C(C)(C)C)cc2)cc1)C(C)C` [OMBITASVIR] returned an EC50 of 0.055 nM.
Take `CC[Si](CC)(CC)c1ccc(N2[C@H](c3ccc(NC(=O)[C@@H]4CCCN4C(=O)[C@@H](NC(=O)OC)C(C)C)cc3)CC[C@H]2c2ccc(NC(=O)[C@@H]3CCCN3C(=O)[C@@H](NC(=O)OC)C(C)C)cc2)cc1`: the Activity in the data set on Mus musculus [1] is 23.2 µmol/L; with Mus musculus [2], 1263.4 ×10⁹ /L; in the data set on Mus musculus [3], 33.12%; in the data set with Mus musculus [4], 25.3 U/L; in the data set with Mus musculus [5], 8.57 µmol/L; with Mus musculus [6], 4.346 g. In addition, the Activity with Mus musculus [7] turned out to be 110.6 U/L.
